In ChEMBL document CHEMBL3992530, “Polar aromatic periphery increases agonist potency of spirocyclic free fatty acid receptor (GPR40) agonists inspired by LY2881835” (Eur J Med Chem, 2017):

Tests used:
[1] = biological target: T1, Free fatty acid receptor 1 (Homo sapiens, UniProt O14842); test: Agonist activity at human GPR40 expressed in CHO cells assessed as increase in intracellular calcium flux by Fluo-8 dye based FLIPR assay; assay type: functional, cell-based
Procedure, shortened: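 Stable CHO-GPR40 line (human receptor), seeded at 12,500 cells/well 24 h before assay. Cells were loaded 1 h with Fluo-8 calcium dye and read on FLIPR Tetra. Agonist response was taken as the maximum fluorescence change over baseline. Dose-response testing gave EC50 from fitted concentration-response curves, with GW9508 run alongside as positive control.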

[2] = biological target: T1, Free fatty acid receptor 1; test: Agonist activity at human GPR40 expressed in CHO cells assessed as increase in intracellular calcium flux at 5 uM by Fluo-8 dye based FLIPR assay relative to GW9508; assay type: functional, cell-based
[3] = biological target: T2, Free fatty acid receptor 3 (Homo sapiens, UniProt O14843); test: Agonist activity at human FFA3 receptor expressed in CHO cells assessed as increase in intracellular calcium flux by Fluo-8 dye based FLIPR assay; assay type: functional, cell-based
T2 sequence (O14843 whole entry): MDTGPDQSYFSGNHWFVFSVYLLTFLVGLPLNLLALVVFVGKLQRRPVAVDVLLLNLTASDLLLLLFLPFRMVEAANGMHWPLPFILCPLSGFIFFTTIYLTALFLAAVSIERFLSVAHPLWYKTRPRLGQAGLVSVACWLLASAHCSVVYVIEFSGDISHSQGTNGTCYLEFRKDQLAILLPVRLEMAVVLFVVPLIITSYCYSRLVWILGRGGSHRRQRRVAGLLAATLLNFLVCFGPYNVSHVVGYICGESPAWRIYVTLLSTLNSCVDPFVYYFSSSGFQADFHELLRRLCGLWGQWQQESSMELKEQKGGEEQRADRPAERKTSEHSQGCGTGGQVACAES
Procedure, shortened: (§1)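 Separate CHO lines stably expressing GPR41, GPR43 or GPR120 (from ECACC) were used for specificity screening in the same format as the FFA1 assay. Cells were plated at 12,500/well 24 h ahead, loaded 1 h with Fluo-8 calcium dye, and read on a FLIPR Tetra. Response was taken as the maximum fluorescence change over baseline.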

[4] = biological target: T3, Free fatty acid receptor 2 (Homo sapiens, UniProt O15552); test: Agonist activity at human FFA2 receptor expressed in CHO cells assessed as increase in intracellular calcium flux by Fluo-8 dye based FLIPR assay; assay type: functional, cell-based; procedure, shortened: as §1
T3 sequence (O15552 whole entry): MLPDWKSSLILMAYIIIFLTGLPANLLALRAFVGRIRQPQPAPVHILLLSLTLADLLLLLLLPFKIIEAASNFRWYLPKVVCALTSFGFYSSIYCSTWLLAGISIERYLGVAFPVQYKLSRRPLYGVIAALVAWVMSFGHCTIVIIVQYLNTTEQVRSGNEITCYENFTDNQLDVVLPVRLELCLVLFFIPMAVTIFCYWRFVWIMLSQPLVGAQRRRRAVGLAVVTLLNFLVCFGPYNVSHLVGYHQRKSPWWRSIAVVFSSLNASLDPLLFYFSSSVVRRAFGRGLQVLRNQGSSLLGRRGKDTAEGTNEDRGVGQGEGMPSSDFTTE

[5] = biological target: T4, Free fatty acid receptor 4 (Homo sapiens, UniProt Q5NUL3); test: Agonist activity at human GPR120 expressed in CHO cells assessed as increase in intracellular calcium flux by Fluo-8 dye based FLIPR assay; assay type: functional, cell-based; procedure, shortened: as §1
T4 sequence (Q5NUL3 whole entry): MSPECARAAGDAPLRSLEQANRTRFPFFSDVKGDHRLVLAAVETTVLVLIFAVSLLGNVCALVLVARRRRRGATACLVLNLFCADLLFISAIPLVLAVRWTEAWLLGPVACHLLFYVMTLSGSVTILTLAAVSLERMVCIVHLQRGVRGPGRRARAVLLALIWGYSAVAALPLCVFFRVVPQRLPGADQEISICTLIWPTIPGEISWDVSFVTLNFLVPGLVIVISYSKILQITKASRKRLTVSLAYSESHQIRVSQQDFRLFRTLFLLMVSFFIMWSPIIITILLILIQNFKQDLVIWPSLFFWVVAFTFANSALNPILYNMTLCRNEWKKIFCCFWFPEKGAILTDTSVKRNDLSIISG

[6] = Kinetic aqueous solubility of the compound in PBS buffer […] at pH 7.4 by UV-Visible spectrophotometric analysis; assay type: physicochemical; details: read-out: Kinetic_solubility
Procedure, shortened: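 Kinetic solubility: a 40 mM DMSO stock was diluted to a nominal 800 μM in duplicate in PBS (138 mM NaCl, 2.7 mM KCl, 10 mM K-phosphate, pH 7.4, 2% final DMSO). Samples were shaken 2 h at 25°C and then filtered. Filtrates were diluted 2-fold in methanol and quantified by UV scan (200-550 nm) against 0, 200 and 400 μM calibrants in 50% methanol/PBS. Values average n = 4.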

[7] = Half life in Balb/c mouse liver microsomes at 2 uM in presence of NADPH by HPLC-MS analysis; assay type: ADME, microsome
Procedure, shortened: (§2)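 Microsomes from pooled (50) perfused livers of male BALB/c mice, 0.42 mg protein/mL, in 100 mM K-phosphate pH 7.4 with MgCl2 3.3 mM, NADPH 3 mM, G6P 5.3 mM and G6PDH 0.67 U/ml. Compound was 2 μM (1.6% solvent) at 37°C, sampled at five points over 40 min in duplicate. Reactions were quenched with acetonitrile and analysed by HPLC-MS/MS. kel came from ln(AUC) vs time, T1/2 = 0.693/kel, and CLint was scaled per mg microsomes.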

[8] = Intrinsic clearance in Balb/c mouse liver microsomes at 2 uM in presence of NADPH by HPLC-MS analysis; assay type: ADME, microsome; procedure, shortened: as §2
[9] = Apparent permeability from apical to basolateral direction in human Caco2 cells at 10 uM after 2 hrs by HPLC-MS analysis; assay type: ADME, cell-based; details: Caco-2
Procedure, shortened: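 Caco-2 cells were grown to 70–80% confluence, then seeded at 1x10⁵ cells/well on 24-well semipermeable inserts and washed twice with PBS. Compound was 10 μM in HBSS with 5,6 mM glucose and 10 mM HEPES, pH 7.4, applied apically in duplicate for 2 h at 37 °C. Receiver concentrations were measured by HPLC-MS, and Papp was computed from acceptor volume, insert area, time and acceptor/initial donor concentration.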

T1 sequence (O14842 whole entry): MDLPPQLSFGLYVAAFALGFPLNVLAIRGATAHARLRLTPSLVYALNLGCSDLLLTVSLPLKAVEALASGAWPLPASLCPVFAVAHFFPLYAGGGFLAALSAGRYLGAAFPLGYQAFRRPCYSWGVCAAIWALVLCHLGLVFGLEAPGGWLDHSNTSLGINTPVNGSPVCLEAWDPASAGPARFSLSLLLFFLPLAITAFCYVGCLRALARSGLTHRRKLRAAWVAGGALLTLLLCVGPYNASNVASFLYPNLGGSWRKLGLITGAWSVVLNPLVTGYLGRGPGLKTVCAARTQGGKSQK

Row | SMILES | EC50 [1] [nM] | %max [2] [%] | other results
1 | O=C(O)CCc1ccc(OCc2ccc(CN3CCC4(CC3)CC(CCOc3ccc(C(F)(F)F)cn3)CCO4)cc2)cc1 (stereo not given) | 33500 | 79.2 | 
2 | Cc1cccc(OCCC2CCOC3(CCN(Cc4ccc(COc5ccc(CCC(=O)O)cc5)cc4)CC3)C2)n1.Cl.Cl (stereo not given) | 260 | 100 | EC50 [3]: > 10000 nM; EC50 [4]: > 10000 nM; EC50 [5]: > 10000 nM; solubility kinetic [6]: 228 µM; half-life at 2 µM [7]: 22.9 min; CL int at 2 µM [8]: 72.8 µL/min/mg; Papp A→B at 2 h, 10 µM [9]: 7.3 ×10⁻⁶ cm/s
3 | Cc1ccnc(OCCC2CCOC3(CCN(Cc4ccc(COc5ccc(CCC(=O)O)cc5)cc4)CC3)C2)c1 (stereo not given) | 1110 | 110 | 
4 | Cc1nccnc1OCCC1CCOC2(CCN(Cc3ccc(COc4ccc(CCC(=O)O)cc4)cc3)CC2)C1 (stereo not given) | 1270 | 105 | 
5 | O=C(O)CCc1ccc(OCc2ccc(CN3CCC4(CC3)CC(CCOc3ccncc3)CCO4)cc2)cc1 (stereo not given) | 6100 | 48.5 | 
6 | Cc1cnc(C)c(OCCC2CCOC3(CCN(Cc4ccc(COc5ccc(CCC(=O)O)cc5)cc4)CC3)C2)n1 (stereo not given) | 1140 | 80.2 | 
7 | O=C(O)CCc1ccc(OCc2ccc(CN3CCC4(CC3)CC(Oc3ccccn3)CCO4)cc2)cc1 (stereo not given) | 900 |  | 
8 | O=C(O)CCc1ccc(OCc2ccc(CN3CCC4(CC3)CC(CCOc3nc(C5CC5)nc5c3CCC5)CCO4)cc2)cc1 (stereo not given) | 1210 | 60.5 | 
9 | O=C(O)CCc1ccc(OCc2ccc(CN3CCC4(CCCCO4)CC3)cc2)cc1 | > 20000 |  | 
10 | O=C(O)CCc1ccc(OCc2ccc(CN3CCC4(CC3)CC(CCOc3ccc5ccccc5n3)CCO4)cc2)cc1 (stereo not given) | 2360 | 83.4 | 
11 | O=C(O)CCc1ccc(OCc2ccc(CN3CCC4(CC3)CC(CCOc3cccnc3)CCO4)cc2)cc1 (stereo not given) | 2560 | 61.7 | 
12 | O=C(O)CCc1ccc(OCc2ccc(CN3CCC4(CC3)CC(CCOc3ccc(F)cc3)CCO4)cc2)cc1 (stereo not given) | 2060 | 55 | 
13 | O=C(O)CCc1ccc(OCc2ccc(CN3CCC4(CC3)CC(CCOc3ncnc5c3CCC5)CCO4)cc2)cc1 (stereo not given) | 1260 | 78.4 | 
14 | O=C(O)CCc1ccc(OCc2ccc(CN3CCC4(CC3)CC(CCOc3ncccn3)CCO4)cc2)cc1 (stereo not given) | 3870 | 54.5 | 
15 | O=C(O)CCc1ccc(OCc2ccc(CN3CCC4(CC3)CC(CCOc3cnccn3)CCO4)cc2)cc1 (stereo not given) | 1480 | 83.5 | 
